≈ marks a conversion by molar mass, not a printed value.
Experiments:
Type in all cases: physicochemical
[1] = Stability in solid state at -20 degC after 4 months; settings: 2922 h
[2] = Photostability in phosphate-buffered saline assessed as paclitaxel release at pH 7.4 after 4 mins of irradiation with UV laser of 355 nm, 10 Hzm 5 mJ irradiation; settings: buffer, pH 7.4, 4 min
Outline: (§1)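 The conversion profile was measured in 10 mM PBS (pH 7.4) under pulsed UV laser irradiation (355 nm, 10 Hz, 5 mJ). The released isotaxel then undergoes spontaneous O–N intramolecular acyl migration to give paclitaxel.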

[3] = Photostability in phosphate-buffered saline assessed as paclitaxel release at pH 7.4 after irradiation with UV laser of 355 nm, 10 Hzm 5 mJ irradiation; settings: buffer; outline: as §1
[4] = Photostability in phosphate-buffered saline assessed as 7-[Bis-[2-[[2-(dimethylamino)ethyl]amino]-2-oxoethyl]amino]-4-(hydroxymethyl) coumarin hydrochloride release at pH 7.4 after 1 hr of irradiation with UV light of 365 nm, 6W irradiation; settings: buffer, pH 7.4, 1 h
Outline: (§2)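 Prodrug, coumarin or parent drug, as a 2 mM DMSO stock, was diluted 3:297 into 10 mM PBS (pH 7.4). It was irradiated at room temperature with a 365 nm, 6 W UV lamp, and conversion was followed by HPLC.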

[5] = Stability in phosphate-buffered saline at pH 7.4 at 4 degC after 1 month; settings: buffer, pH 7.4, 730.5 h
[6] = Photostability in phosphate-buffered saline assessed as paclitaxel release at pH 7.4 after 4 mins of irradiation with UV light of 365 nm, 6W irradiation; settings: buffer, pH 7.4, 4 min; outline: as §2
[7] = Solubility in water at 15 degC; settings: in the assay text read “25 degC” for “15 degC”
Outline: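 The filtrate of the aqueous preparation was analysed by RP-HPLC. Water solubility was quantified against a calibration curve built from standard solutions of known prodrug amounts.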

Structure (SMILES) | Stability [1] | Activity [2] | t1/2 [3] | Activity [4] | Stability [5] | Activity [6] | solubility [7]
CC(=O)O[C@H]1C(=O)[C@@]2(C)[C@H]([C@H](OC(=O)c3ccccc3)[C@]3(O)C[C@H](OC(=O)[C@H](OC(=O)c4ccccc4)[C@@H](NC(=O)OCc4cc(=O)oc5cc(N(CC(=O)NCCN(C)C)CC(=O)NCCN(C)C)ccc45)c4ccccc4)C(C)=C1C3(C)C)[C@]1(OC(C)=O)CO[C@@H]1C[C@@H]2O.Cl | Stable | 24% | 15.1 min | 11% | Stable | 69% | > 100 mg/mL
CC(=O)O[C@H]1C(=O)[C@@]2(C)[C@H]([C@H](OC(=O)c3ccccc3)[C@]3(O)C[C@H](OC(=O)[C@H](OC(=O)c4ccccc4)[C@@H](N)c4ccccc4)C(C)=C1C3(C)C)[C@]1(OC(C)=O)CO[C@@H]1C[C@@H]2O [ISOTAXEL] |  |  |  |  |  |  | 0.45 mg/mL (≈ 527 µM)
